Experimental data: ChEMBL document CHEMBL1649506, “Novel antiviral agent DTriP-22 targets RNA-dependent RNA polymerase of enterovirus 71” (Antimicrob Agents Chemother, 2009)
Activity calls are given as the source filed them. The calls are words filed in the database; no cut-off is given here.

How the values were obtained:
[1] = Selectivity index, ratio of CC50 for human RD cells to EC50 for 1 MOI EV71 infected in human RD cells
Influenza B virus = experiment: Antiviral activity against influenza B virus infected in human RD cells assessed as protection against virus-induced cytopathogenicity; type: functional, organism-based
Outline: (§1)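 CPE neutralization test: cells seeded at 3 × 10^4/well and grown 24 h at 37°C, infected at MOI 0.005 PFU/cell. After adsorption, medium with 2% FBS and compound (twofold dilutions from 25 μM) or 0.5% DMSO added. Incubated 64 h at 35°C, then formaldehyde-fixed and crystal violet-stained, read at OD570. Triplicate, repeated at least twice. EC50 interpolated between bracketing dilutions.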

Enterovirus A71 [2] = experiment: Antiviral activity against EV71 infected in human RD cells assessed as inhibition of viral plaque formation 16 hrs by plaque formation assay; type: functional, organism-based; details: Enterovirus A
Coxsackievirus B1 = experiment: Antiviral activity against Coxsackievirus B1 infected in human RD cells assessed as protection against virus-induced cytopathogenicity; type: functional, organism-based; details: Enterovirus B; outline: as §1
Enterovirus A71 [3] = experiment: Antiviral activity against EV71 harboring VP1 […] V192M mutant gene infected in human RD cells assessed as inhibition of viral plaque formation 16 hrs by plaque formation assay; type: functional, organism-based
[4] = Antiviral activity against Coxsackievirus A10 infected in human RD cells assessed as protection against virus-induced cytopathogenicity; type: functional, cell-based; details: Enterovirus A; outline: as §1
Enterovirus A71 [5] = experiment: Inhibition of EV71 recombinant 3D polymerase expressed in Escherichia coli BL21 (DE3) by polymerase elongation assay
Outline: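 His-tagged EV71 3D polymerase made in E. coli BL21(DE3) (50 μM IPTG, 25°C, 4 h) and purified on a nickel column. Assay used 1 μM enzyme in 50 mM HEPES pH 7.5, 5 mM MgCl2, 60 μM ZnCl2, 10 mM 2-mercaptoethanol, 5 μM UTP plus [α-32P]UTP, and dT15/poly(rA)300 primer/template. Run 10 min at 30°C, stopped with EDTA, product captured on DE81 filters and counted by scintillation.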

Enterovirus A71 [6] = experiment: Antiviral activity against EV71 harboring 3D […] R163K/S264L mutant gene infected in human RD cells assessed as inhibition of viral plaque formation 16 hrs by plaque formation assay; type: functional, organism-based; details: Enterovirus A
[7] = test system: Polymerase 3D (Human enterovirus 71 STH/MCN/2006), B2G369 [R163K]; experiment: Inhibition of EV71 recombinant 3D polymerase R163K mutant expressed in Escherichia coli BL21 (DE3) assessed as enzyme activity at 250 to 500 uM by polymerase elongation assay; design: scale not given: the % may be the effect or the level left; details: Enterovirus A71
Enterovirus A71 [8] = experiment: Antiviral activity EV71 4643 infected in human RD cells assessed as protection against virus-induced cytopathogenicity; type: functional, organism-based; details: Enterovirus A, 4643, RD; outline: as §1
rhinovirus A2 = experiment: Antiviral activity against HRV2 infected in human RD cells assessed as protection against virus-induced cytopathogenicity; type: functional, organism-based; details: Rhinovirus A; outline: as §1
Coxsackievirus B4 = experiment: Antiviral activity against Coxsackievirus B4 infected in human RD cells assessed as protection against virus-induced cytopathogenicity; type: functional, organism-based; details: Enterovirus B; outline: as §1
Enterovirus A71 [9] = experiment: Antiviral activity against 1 MOI EV71 infected in human RD cells assessed as viral progeny production at 1 uM treated 4 hrs postadsorption measured after 16 hrs; type: functional
Enterovirus A71 [10] = experiment: Antiviral activity against EV71 harboring 3D […] R163K mutant gene infected in human RD cells assessed as inhibition of viral plaque formation 16 hrs by plaque formation assay; type: functional, organism-based; details: Enterovirus A
Coxsackievirus B5 = experiment: Antiviral activity against Coxsackievirus B5 infected in human RD cells assessed as protection against virus-induced cytopathogenicity; type: functional, organism-based; details: Enterovirus B; outline: as §1
[11] = Cytotoxicity against human RD cells after 16 hrs by MTS-based assay; type: cell-based
Enterovirus A71 [12] = experiment: Antiviral activity against 1 MOI EV71 infected in human RD cells assessed as inhibition of IRES-mediated viral RNA translation at 2 uM after 6 to 14 hrs by luciferase reporter gene assay; type: functional, organism-based
Human alphaherpesvirus 2 = experiment: Antiviral activity against HSV2 infected in human RD cells assessed as protection against virus-induced cytopathogenicity; type: functional, organism-based; details: Human alphaherpesvirus 2, RD
Enterovirus A71 [13] = experiment: Antiviral activity EV71 1743 infected in human RD cells assessed as protection against virus-induced cytopathogenicity; type: functional, organism-based; details: Enterovirus A, 1743, RD; outline: as §1
Enterovirus A71 [14] = experiment: Antiviral activity against 1 MOI EV71 infected in human RD cells assessed as inhibition of viral RNA production at 2 uM after 6 to 14 hrs by slot blot analysis; type: functional, organism-based
Outline: (§2)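 RD cells infected with EV71 at MOI 1 PFU/cell for 1 h at room temperature, washed, then kept in medium with 2 μM compound at 35°C. Intracellular RNA extracted at intervals p.i. Viral RNA quantified by TaqMan real-time RT-PCR, or by slot blot with DIG-labelled genome- and antigenome-specific RNA probes. Compared with DMSO at each time point.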

Enterovirus A71 [15] = experiment: Antiviral activity against 0.001 PFU/cell EV71 infected in human RD cells assessed as inhibition of viral plaque formation at 0.1 uM after 16 hrs by plaque formation assay; type: functional; design: scale not given: the % may be the effect or the level left
Outline: (§3)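 Virus yield assay: RD cells (6 × 10^5/well) infected with EV71 TW/2231/98 at the stated MOI for 1 h at room temperature, washed twice, then kept in 2% FBS medium with compound (0–2.5 μM) at 35°C. At 16 h p.i., supernatant and debris pooled and titrated by plaque assay in RD cells (0.3% agarose overlay, 4 days at 35°C, crystal violet, PFU/ml).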

Coxsackievirus B2 = experiment: Antiviral activity against Coxsackievirus B2 infected in human RD cells assessed as protection against virus-induced cytopathogenicity; type: functional, organism-based; details: Enterovirus B; outline: as §1
Enterovirus A71 [16] = experiment: Antiviral activity against 1 MOI EV71 infected in human RD cells assessed as inhibition of viral progeny production at 1 uM treated 2 hrs postinfection measured after 16 hrs; type: functional; details: Enterovirus A
Enterovirus A71 [17] = experiment: Antiviral activity against 0.001 MOI EV71 infected in human RD cells assessed as inhibition of viral plaque formation 16 hrs by plaque formation assay; type: functional, organism-based; details: Enterovirus A; outline: as §3
Coxsackievirus A9 = experiment: Antiviral activity against Coxsackievirus A9 infected in human RD cells assessed as protection against virus-induced cytopathogenicity; type: functional, organism-based; details: Enterovirus B; outline: as §1
Echovirus E9 = experiment: Antiviral activity against Echovirus 9 infected in human RD cells assessed as protection against virus-induced cytopathogenicity; type: functional, organism-based; details: Enterovirus B; outline: as §1
Enterovirus A71 [18] = experiment: Antiviral activity EV71 2231 infected in human RD cells assessed as protection against virus-induced cytopathogenicity; type: functional, organism-based; details: Enterovirus A, 2231, RD; outline: as §1
Enterovirus A71 [19] = experiment: Antiviral activity against 1 MOI EV71 infected in human RD cells assessed as inhibition of viral RNA production at 2 uM after 6 to 14 hrs by real-time RT-PCR analysis; type: functional; details: Enterovirus A; outline: as §2
Enterovirus A71 [20] = experiment: Antiviral activity against EV71 harboring 2C […] T256A mutant gene infected in human RD cells assessed as inhibition of viral plaque formation 16 hrs by plaque formation assay; type: functional, organism-based; details: Enterovirus A
Enterovirus A71 [21] = experiment: Antiviral activity against 0.001 PFU/cell EV71 TW/2231/98 infected in human RD cells assessed as inhibition of viral plaque formation after 10 passages by plaque formation assay; type: functional, organism-based; details: Enterovirus A, TW/2231/98, RD
Enterovirus A71 [22] = experiment: Antiviral activity against 1 MOI EV71 infected in human RD cells assessed as inhibition of viral progeny production at 1 uM treated 4 hrs postadsorption measured after 16 hrs; type: functional, organism-based
Enterovirus A71 [23] = experiment: Antiviral activity against 1 MOI EV71 infected in human RD cells assessed as inhibition of viral plaque formation 16 hrs by plaque formation assay; type: functional, organism-based; details: Enterovirus A; outline: as §3
Human alphaherpesvirus 1 = experiment: Antiviral activity against HSV1 infected in human RD cells assessed as protection against virus-induced cytopathogenicity; type: functional, organism-based; details: Human alphaherpesvirus 1, RD
Enterovirus A71 [24] = experiment: Antiviral activity against 0.001 PFU/cell EV71 TW/2231/98 infected in human RD cells assessed as inhibition of viral plaque formation after 16 hrs by plaque formation assay; type: functional, organism-based; details: Enterovirus A, TW/2231/98, RD; outline: as §3
Coxsackievirus A16 = experiment: Antiviral activity against Coxsackievirus A16 infected in human RD cells assessed as protection against virus-induced cytopathogenicity; type: functional, cell-based; details: Enterovirus A; outline: as §1
Enterovirus A71 [25] = experiment: Inhibition of EV71 recombinant 3D polymerase expressed in Escherichia coli BL21 (DE3) assessed as inhibition of Vpg-pU(pU) synthesis at 250 to 500 uM by gel electrophoresis
Outline: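 VPg uridylylation: 1 μM recombinant EV71 3D with 2 μg synthetic VPg, 0.5 μg poly(rA)300, 10 μM UTP plus 0.04 μM [α-32P]UTP, in 50 mM HEPES pH 7.5 with 2.5 mM Mn(OAc)2 and 8% glycerol. Incubated 60 min at 33°C. Products resolved on 13.5% Tricine SDS-PAGE and detected by autoradiography.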

Coxsackievirus A24 = experiment: Antiviral activity against Coxsackievirus A24 infected in human RD cells assessed as protection against virus-induced cytopathogenicity; type: functional, organism-based; details: Enterovirus C; outline: as §1
Enterovirus A71 [26] = experiment: Antiviral activity EV71 BrCr infected in human RD cells assessed as protection against virus-induced cytopathogenicity; type: functional, organism-based; details: Enterovirus A; outline: as §1
Enterovirus A71 [27] = experiment: Antiviral activity against 0.001 PFU/cell EV71 TW/2231/98 infected in human RD cells assessed as inhibition of viral plaque formation after 14 passages by plaque formation assay; type: functional, organism-based; details: Enterovirus A, TW/2231/98, RD
Enterovirus A71 [28] = experiment: Antiviral activity against 0.001 PFU/cell EV71 TW/2231/98 infected in human RD cells assessed as inhibition of viral plaque formation after 5 passages by plaque formation assay; type: functional, organism-based; details: Enterovirus A, TW/2231/98, RD
Coxsackievirus B3 = experiment: Antiviral activity against Coxsackievirus B3 infected in human RD cells assessed as protection against virus-induced cytopathogenicity; type: functional, organism-based; details: Enterovirus B; outline: as §1
Coxsackievirus B6 = experiment: Antiviral activity against Coxsackievirus B6 infected in human RD cells assessed as protection against virus-induced cytopathogenicity; type: functional, organism-based; details: Enterovirus B; outline: as §1
Influenza A virus = experiment: Antiviral activity against Influenza A virus (A/WSN/1933(H1N1)) infected in human RD cells assessed as protection against virus-induced cytopathogenicity; type: functional, organism-based; outline: as §1

## Cc1ccsc1C(c1ccccc1Br)N1CCN(c2ncnc3c2cnn3-c2ccccc2)CC1 (stereo not drawn)
[1]
  Ratio CC50/EC50: 625
Influenza B virus
  EC50: 5900 nM
Enterovirus A71 [2]
  EC50: 308 nM
Coxsackievirus B1
  EC50: 240 nM
Enterovirus A71 [3]
  EC50: 240 nM
[4]
  EC50: 1060 nM
Enterovirus A71 [5]
  inhibition: Dose-dependent effect
Enterovirus A71 [6]
  EC50: > 25000 nM
[7]
  Activity: 28%
Enterovirus A71 [8]
  EC50: 130 nM
Rhinovirus A2
  EC50: 1690 nM
Coxsackievirus B4
  EC50: 230 nM
Enterovirus A71 [9]
  Activity: 76%
Enterovirus A71 [10]
  EC50: > 25000 nM
Coxsackievirus B5
  EC50: 130 nM
[11]
  CC50 at 16 h: 100000 nM
Enterovirus A71 [12]
  inhibition: inactive
Human alphaherpesvirus 2
  EC50: > 25000 nM
Enterovirus A71 [13]
  EC50: 440 nM
Enterovirus A71 [14]
  inhibition: Active
Enterovirus A71 [15]
  Activity: 95%
Coxsackievirus B2
  EC50: 70 nM
Enterovirus A71 [16]
  inhibition at 1 µM: 79%
Enterovirus A71 [17]
  EC50: 23 nM
Coxsackievirus A9
  EC50: 990 nM
Echovirus E9
  EC50: 1220 nM
Enterovirus A71 [18]
  EC50: 980 nM
Enterovirus A71 [19]
  inhibition at 2 µM: 87%
Enterovirus A71 [20]
  EC50: 279 nM
Enterovirus A71 [21]
  EC50: > 25000 nM
Enterovirus A71 [22]
  inhibition: inactive
Enterovirus A71 [23]
  EC50: 160 nM
Human alphaherpesvirus 1
  EC50: > 25000 nM
Enterovirus A71 [24]
  EC50: 740 nM
Coxsackievirus A16
  EC50: 80 nM
Enterovirus A71 [25]
  inhibition: inactive
Coxsackievirus A24
  EC50: 80 nM
Enterovirus A71 [26]
  EC50: 150 nM
Enterovirus A71 [27]
  EC50: > 25000 nM
Enterovirus A71 [28]
  EC50: 250 nM
Coxsackievirus B3
  EC50: 260 nM
Coxsackievirus B6
  EC50: 330 nM
Influenza A virus
  EC50: 5980 nM
